Compound activity (PubChem BioAssay)
HUVEC prolif 384 = human endothelial cell proliferation inhibition. 86,000 compounds, 1.1% hits. viability, % at 10 µM (by protocol). AID 648. HUVEC proliferation, CellTiter-Glo luminescence, 72 h; hits give low values;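 active = viability at or below 30%; inactive = viability above 30%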
HCT116 bCat-KO = beta-catenin-lacking colon tumor cell growth suppression; HCT116 beta-catenin knockout viability, CellTiter-Glo, 60 h; hits give low values; viability, % at 10 µM; 140,000 compounds, 1.5% hits; AID 818;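 active = viability at or under a set limit, the compound median less 4 SD, cut at about 6% in these data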
Pyk2 oligo antag = Pyk2 (human) oligomerization antagonism. Q293 cells, Pyk2 FERM NanoBiT luminescence; hits give low values. z-score (the deposit names both 25 µM and 10 µM). 99,000 compounds, 0.83% hits. AID 1347419;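 active = Z-score of -3 or lower, scaled per plate to the spread of control and sample wells; inactive = z-score above -3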;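 also: negative z-score means lost luminescence so less FERM oligomerization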
Lung fibro prol = blocks proliferation of human lung fibroblasts | AID 719 | viability, % at 10 µM | LL 47 human lung fibroblast viability, ATP luminescence; hits give low values | 85,000 compounds, 1.1% hits;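 active = viability at or below 50% in the single dose screen; inactive = viability above 50%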;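 also: compound exposure lasted 72 h before the ATP readout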
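Test system: LL 47 human lung fibroblasts / Incubation: 72 h compound exposure at 37 °C after overnight plating / Technique: luminescent ATP detection, CellTiter-Glo / Compound dosing: 0.1% DMSO in all compound wells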
PTEN del growth = suppresses growth of cells with PTEN deletion | HCT116 PTEN-null viability, CellTiter-Glo, 60 h; hits give low values | viability, % at 10 µM | 140,000 compounds, 1.2% hits | AID 827;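 active = viability at or below a set limit, 4 SD under the median of all tested compounds, cut at about 3.7% in these data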;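 also: PTEN knockout HCT116 line with beta catenin targeted HCT116 as companion control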
H69AR growth 86K = growth inhibitors of human H69AR lung tumor cells; H69AR lung tumor viability, ATP luminescence, 72 h; hits give low values; viability, % at 10 µM; 85,000 compounds, 6% hits; AID 598;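 active = viability at or below 40%; inactive = viability above 40%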;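 also: multidrug resistant small cell line overexpressing MRP-1 efflux transporter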
Hits are given with their value; i = inactive; nt = no result given. The full list was thinned out, with hits kept by preference.

SMILES	HUVEC prolif 384	HCT116 bCat-KO	Pyk2 oligo antag	Lung fibro prol	PTEN del growth	H69AR growth 86K
O=C(Nc1ccc(OCC(F)(F)C(F)F)c(C(F)(F)F)c1)c1ccccc1O	nt	5.2	i	nt	i	nt
CCCCN(CC)C(=O)CSc1nc2ccccc2c(=O)n1CC1COc2ccccc2O1 (stereo unspecified)	i	i	i	i	i	i
COc1ccc2c(c1)c(=O)oc1c(C)c3occ(C)c3cc12	i	nt	nt	i	nt	35
FC(F)(F)c1cc(N2CCOCC2)nc(-c2ccccc2)n1	nt	i	nt	nt	i	nt
CCC(=O)NC(c1ccccc1Cl)c1c(O)ccc2ccccc12 (stereo unspecified)	nt	i	nt	nt	i	nt
O=C1NC(c2ccc3c(c2)OCO3)Oc2ccccc21 (stereo unspecified)	i	i	i	i	i	i
O=C(ONc1ccc(N=NC(=O)c2ccccc2O)cc1)c1ccccc1	i	i	i	i	i	12
O=C(NCc1ccco1)C(c1ccccc1)N(C(=O)Cc1cccs1)c1ccccc1F (stereo unspecified)	i	i	i	i	i	i
Cc1ccc2nc(NC(=O)c3cccs3)sc2c1	i	i	i	i	i	i
COc1ccc(NS(=O)(=O)c2ccc(C)c(NC(=O)c3ccc(C)c(S(=O)(=O)N4CCOCC4)c3)c2)cc1	nt	i	nt	nt	i	nt
COC(=O)c1ccc2c(=O)n(Cc3ccco3)c(SCC(=O)Nc3ccc(C)c(Cl)c3)nc2c1	i	i	i	11.8	i	8.1
O=C(Nc1nc2ccc(S(=O)(=O)N3CCCC3)cc2s1)C1CCCCC1	i	i	i	47	i	23
Cc1ccc2c(c1)nnn2C1CCN(S(=O)(=O)c2ccc(C(=O)N3C(C)CCCC3C)cc2)CC1 (stereo unspecified)	i	i	i	i	i	20.9
COc1ccc(CCn2c(SCC(=O)Nc3cc(C)on3)nc3ccccc3c2=O)cc1OC	i	i	i	i	i	32.6
CC(C)C(=O)N1CCC(CN=CC2=C(O)CC(C)(C)CC2=O)CC1	i	i	i	i	i	i
CN1C(=O)CC(C(=O)Nc2ccc(F)cc2)SC1=Nc1ccc2c(c1)OCO2 (stereo unspecified)	i	i	i	i	i	i
Cc1c(C(=O)OCC(=O)N2CC(=O)Nc3ccccc32)oc2ccc(Br)cc12	nt	i	i	nt	i	nt
O=C(Nc1ccccc1-c1ccccc1)C(c1ccccc1)c1ccccc1	nt	i	i	nt	i	nt
O=C1/C(=C/c2cccnc2)Oc2cc(OS(=O)(=O)c3ccc(F)cc3)ccc21	i	i	i	i	i	35
COc1cccc(NC(=O)c2cc([N+](=O)[O-])ccc2NCc2cccnc2)c1	nt	i	nt	nt	i	nt
N#C/C(=C(/O)CN1CCOCC1)c1nc(-c2ccccc2)cs1	i	i	i	i	i	i
Cc1noc(C)c1CSc1nc2sc(C)c(C)c2c(=O)n1-c1ccccc1	i	i	i	i	i	i
CCCn1c(=O)c(C(=O)NCc2ccncc2)c(O)c2ccccc21	i	i	i	i	i	i
Cc1cc(Cl)c(S(=O)(=O)N2CCN(c3cccc(C)c3C)CC2)cc1OCC(N)=O	i	i	i	i	i	37.7
O=S(=O)(c1ccccc1)N1CCN(c2cc(-c3ccccc3)nc3ncnn23)CC1	i	i	-3.79	i	i	i
SMILES	HUVEC prolif 384	HCT116 bCat-KO	Pyk2 oligo antag	Lung fibro prol	PTEN del growth	H69AR growth 86K
Nc1nc2n(n1)C(c1cccs1)CC(c1ccc(Br)cc1)N2 (stereo unspecified)	i	i	-3.18	i	i	i
CCOc1cccc(C(=O)Nc2cccc(-c3nnc(-c4ccc(C)cc4)o3)c2)c1	17	1.7	i	37	3.1	nt
O=C(CCN1CCN(Cc2ccccc2)CC1)Nc1ccc(OCc2ccccc2)cc1	8.7	i	i	i	i	29
Cc1cc(C)cc(OCc2nc3ncc(Br)cc3[nH]2)c1	i	nt	i	14.1	nt	10.7
CNCc1ccccc1Sc1ccc(OC)c(OC)c1	nt	i	i	nt	i	nt
O=c1[nH]c(=O)n(Cc2ccco2)c2c1C(C(F)(F)F)(C(F)(F)F)N=C(Cc1ccccc1)N2	i	i	-3.68	i	i	i
COC(=O)c1cc(OC)c(OC)cc1NC(=O)CSc1ccccc1	nt	i	i	nt	i	nt
O=C(Oc1ccc(Cl)c2cccnc12)c1ccco1	i	5.3	i	4.2	i	1.3
CSc1cccc(-n2cc(-c3ccc4c(c3)OCO4)[nH]c2=O)c1	i	i	i	i	i	25.1
Cc1ccc(C(=O)NCc2ccco2)cc1Br	i	i	i	i	i	i
COc1ccc(-c2cc(-c3ccc(OC)cc3)nc(-c3ccc4c(c3)NC(=O)CO4)c2)cc1	nt	2.7	i	nt	2.4	nt
CC(=O)Nc1ccc(NC(=O)CSc2nnc(-c3ccco3)n2Cc2ccco2)cc1	i	i	i	i	i	11
CC(=O)Nc1ccc(S(=O)(=O)N2CCN(c3cccc(C)c3C)CC2)cc1	i	i	nt	i	i	36.6
O=C(NCC1CCCO1)C(=Cc1cccc([N+](=O)[O-])c1)C(=O)NCC1CCCO1 (stereo unspecified)	nt	5.2	nt	nt	i	nt
COc1ccc(-c2cc(-c3cccs3)c(C#N)c(SCC(=O)NCc3ccccc3)n2)cc1	i	i	i	i	i	34.6
Cc1ccc(N2CCN(S(=O)(=O)c3ccc(F)c(C)c3)CC2)c(C)c1	i	i	-3.22	i	i	i
Cc1ccc(N2C(=O)c3cccc4c(Oc5ccccc5[N+](=O)[O-])ccc(c34)C2=O)c(C)c1	nt	i	nt	nt	i	nt
O=C(N/N=C/c1ccccc1OC(=O)c1ccc2c(c1)OCO2)c1cccc(F)c1	nt	5.0	nt	nt	3.4	nt
CS(=O)(=O)c1ccc2nc(NC(=O)c3cccs3)sc2c1	i	i	i	i	i	25
O=C(O)CC(c1cccc2ccccc12)n1cccc1 (stereo unspecified)	i	i	i	i	i	i
CCOC(=O)c1cccc(NC(=O)CSc2nc3ccccc3c(=O)n2CCOC)c1	i	i	i	i	i	i
COc1cccc(/C=N/n2c(N)c(S(=O)(=O)c3cccs3)c3nc4ccccc4nc32)c1	nt	i	i	nt	i	nt
CCOC(=O)/C=C/C(=O)OCC(=O)Nc1ccc(Cl)cn1	i	i	i	i	i	i
O=C1C2C3C=CC(C3)C2C(=O)N1CNc1ccc(O)cc1 (stereo unspecified)	i	i	nt	i	i	28.9
COc1cccc(OC)c1-c1nn2c(-c3cc(-c4ccccc4)n[nH]3)nnc2s1	nt	i	-3.1	nt	i	nt
COc1cccc(C(=O)CSc2nnc(-c3cccs3)o2)c1	i	i	i	i	i	i
CCCCOC(=O)NC1CCS(=O)(=O)C1 (stereo unspecified)	i	i	i	i	i	i
